Consider twelve compounds from ChEMBL document CHEMBL1133361, “Synthesis and biological activity of peptidyl aldehyde urokinase inhibitors” (Bioorg Med Chem Lett, 2000).

The target in data set [1] is Tissue-type plasminogen activator (Homo sapiens, UniProt P00750). Kind of data set: The compound was tested in vitro for its inhibitory activity against human t-PA enzyme, activity expressed as IC50. A digest of the protocol: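 Human t-PA (1 nM final) was tested for cleavage of chromogenic substrate Pefachrome t-PA. IC50 was taken as the inhibitor concentration giving 50% inhibition of substrate cleavage.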
Sequence of Tissue-type plasminogen activator (P00750 whole entry): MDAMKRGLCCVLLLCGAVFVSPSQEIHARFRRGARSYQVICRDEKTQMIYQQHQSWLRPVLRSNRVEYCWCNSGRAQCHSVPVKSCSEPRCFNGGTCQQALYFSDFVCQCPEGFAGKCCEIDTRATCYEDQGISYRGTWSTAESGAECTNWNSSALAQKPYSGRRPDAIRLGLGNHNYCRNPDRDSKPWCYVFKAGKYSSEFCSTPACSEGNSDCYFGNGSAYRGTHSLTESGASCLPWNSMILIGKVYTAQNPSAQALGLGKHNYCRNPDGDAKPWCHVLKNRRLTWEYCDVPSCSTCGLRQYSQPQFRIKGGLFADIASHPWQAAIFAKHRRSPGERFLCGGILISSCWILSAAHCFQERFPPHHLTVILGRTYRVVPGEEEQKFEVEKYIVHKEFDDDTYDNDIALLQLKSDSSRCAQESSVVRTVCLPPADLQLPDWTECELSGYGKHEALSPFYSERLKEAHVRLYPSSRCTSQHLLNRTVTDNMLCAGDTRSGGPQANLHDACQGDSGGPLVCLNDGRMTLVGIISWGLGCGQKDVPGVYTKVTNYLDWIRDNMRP

Data set [2] has as its target Urokinase-type plasminogen activator (Homo sapiens, UniProt P00749). The data set is described as follows: The compound was tested in vitro for its inhibitory activity against human urokinase enzyme, activity expressed as IC50.
The target in another data set is Plasminogen (Homo sapiens, UniProt P00747). Kind of data set: The compound was tested in vitro for its inhibitory activity against human Plasmin enzyme, activity expressed as IC50.
Sequence of Plasminogen (P00747 97-580 limits assumed): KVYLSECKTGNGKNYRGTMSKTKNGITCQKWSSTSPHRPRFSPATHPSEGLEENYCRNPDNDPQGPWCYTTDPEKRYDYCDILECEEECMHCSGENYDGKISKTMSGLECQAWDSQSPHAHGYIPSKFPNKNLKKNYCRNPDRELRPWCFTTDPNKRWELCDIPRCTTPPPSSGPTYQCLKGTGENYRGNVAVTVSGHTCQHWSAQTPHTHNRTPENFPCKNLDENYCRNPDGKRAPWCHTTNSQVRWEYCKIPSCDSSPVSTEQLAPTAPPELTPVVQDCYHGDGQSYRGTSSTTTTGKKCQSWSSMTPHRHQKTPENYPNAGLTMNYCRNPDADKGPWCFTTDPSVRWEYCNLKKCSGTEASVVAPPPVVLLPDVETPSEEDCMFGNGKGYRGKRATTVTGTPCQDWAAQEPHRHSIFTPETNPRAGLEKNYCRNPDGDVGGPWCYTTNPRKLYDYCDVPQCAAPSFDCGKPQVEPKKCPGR
Sequence of Plasminogen (P00747 581-810 limits assumed): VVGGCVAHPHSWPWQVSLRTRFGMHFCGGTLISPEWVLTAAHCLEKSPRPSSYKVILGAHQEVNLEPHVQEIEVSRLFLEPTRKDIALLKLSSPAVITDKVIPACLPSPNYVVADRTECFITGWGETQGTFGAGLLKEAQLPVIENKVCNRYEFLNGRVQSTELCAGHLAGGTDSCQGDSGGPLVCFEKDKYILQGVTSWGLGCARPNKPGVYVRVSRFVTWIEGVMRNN
A short description of data set [3]: Area under curve in rat plasma after administration of 50 mg/kg dose through subcutaneous route. As to conditions: sc.
Data set [4] is described as follows: Apparent terminal elimination half-life in rat plasma after administration of 50 mg/kg dose through subcutaneous route. As to conditions: sc.
Data set [5] can be described thus: Maximum concentration in rat plasma after administration of 50 mg/kg dose through subcutaneous route. Conditions: sc.
A short description of data set [6]: Total concentration in rat plasma after administration of 50 mg/kg dose through subcutaneous route. Conditions: sc.
A short description of data set [7]: Area under curve in dog after administration of 20 mg/kg dose through peroral route. It counts as ADME, organism-based, Canis lupus familiaris. Also on record: dose 20 mg/kg, route oral. As to conditions: in vivo, po. A digest of the protocol:
(§1)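 Conscious dogs (n=3) were given a single 20 mg/kg oral dose. Plasma drug levels were quantified by solid-phase extraction followed by HPLC mass spectrometry, and elimination half-life, Cmax and AUC were derived from the plasma concentration-time profile.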

Data set [8] can be described thus: Maximum concentration in rat plasma after administration of 50 mg/kg dose through subcutaneous route. Conditions: sc. Type of data set: ADME, organism-based. The arrangement: dose 50 mg/kg, route subcutaneous. A digest of the protocol: (§2)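 Rats (n=3) received 50 mg/kg subcutaneously. Plasma was sampled over 24 h after dosing the parent aldehyde, or over 30 h after dosing its carbonate prodrug, with parent and prodrug measured. Levels were quantified by solid-phase extraction and HPLC mass spectrometry, and half-life and Cmax were taken from the concentration-time profile.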

Data set [9] in a line: Apparent terminal elimination half-life in rat plasma after administration of 50 mg/kg dose through subcutaneous route. Conditions: sc. The source holds these as a separate data set.
The nature of data set [10]: Apparent terminal elimination half-life in rat plasma after administration of 50 mg/kg dose through subcutaneous route. Type of data set: ADME, organism-based. The arrangement: dose 50 mg/kg, route subcutaneous. As to conditions: sc. A digest of the protocol: as §2
The nature of data set [11]: Maximum concentration in dog after administration of 20 mg/kg dose through peroral route. It counts as ADME, organism-based, Canis lupus familiaris. The arrangement: dose 20 mg/kg, route oral. Conditions: in vivo, po. An outline of the steps:
as §1

Data set [12] in a line: Apparent terminal elimination half-life in dog after administration of 20 mg/kg dose through peroral route. It counts as ADME, organism-based, Canis lupus familiaris. The arrangement: dose 20 mg/kg, route oral. Conditions: in vivo, po. A digest of the protocol:
as §1

Take `C[C@H](NC(=O)[C@@H](CO)NS(=O)(=O)CCc1ccccc1)C(=O)N[C@H]1CCCN(C(=N)N)C1O` (some centres not stated): the IC50 (in general, the concentration that inhibits the measured activity by half) in [1] was more than 2500 nM; in data set [2], 3.1 nM; against Plasminogen, 367 nM.

In the case of `N=C(N)N1CCC[C@H](NC(=O)C2CCN2C(=O)[C@@H](CO)NC(=O)OCc2ccccc2)C1O` (some centres not stated), the figures for the IC50 (in data set [1]; in data set [2]; against Plasminogen) were more than 2500 nM, 11 nM and 482 nM, respectively.

As to `C[C@H](NC(=O)[C@@H](CO)NS(=O)(=O)Cc1ccccc1)C(=O)N[C@H]1CCCN(C(=N)N)C1O` (some centres not stated), the half-maximal inhibitory concentration (IC50) is more than 2500 nM in data set [1], 5.1 nM in data set [2] and 275 nM against Plasminogen.

`C[C@H](NC(=O)[C@@H](CO)NC(=O)OCc1ccccc1)C(=O)N[C@H]1CCCN(C(=N)N)C1O` (some centres not stated): the values for the IC50 (in [1]; at Plasminogen) were more than 2500 nM and 904 nM, respectively.

In the case of `CC(O)[C@@H](NC(=O)OCc1ccccc1)C(=O)N[C@@H](C)C(=O)N[C@H]1CCCN(C(=N)N)C1O` (some centres not stated), the figures for the half-inhibitory concentration (IC50) (in data set [1]; in data set [2]; against Plasminogen) were more than 2500 nM, 261 nM and 699 nM, respectively.

As to `C[C@@H](NC(=O)[C@@H](CO)NC(=O)OCc1ccccc1)C(=O)N[C@H]1CCCN(C(=N)N)C1O` (some centres not stated), the IC50 (in data set [1]; in data set [2]; on Plasminogen) was more than 2500 nM in each case.

Consider `CC(C)COC(=O)N[C@H](COC(=O)O)C(=O)N[C@@H](C)C(=O)N[C@H]1CCCN(C(=N)N)C1O.O=C(O)C(F)(F)F` (some centres not stated), for which the exposure (AUC) (usually the area under the concentration-time curve, a measure of exposure) in data set [3] was 38600 ng·h/mL. The half-life – broadly, the time in which the quantity being followed falls by half – in data set [4] was 642 min. The highest level in [5] (Cmax) was 2300 ng/mL. In data set [6], the time of peak concentration (Tmax) (commonly the time at which the peak concentration occurs) came to 2.67 h.

Consider `N=C(N)N1CCCC(NC(=O)[C@H]2CCCN2C(=O)C(CO)NC(=O)OCc2ccccc2)C1O` (some centres not stated), for which the IC50 is more than 2500 nM in data set [1] and 125 nM at Plasminogen.

For the compound `N=C(N)N1CCC[C@@H](NC(=O)[C@H]2CCCCN2C(=O)[C@@H](CO)NC(=O)OCc2ccccc2)C1O` (some centres not stated), the values for the IC50 in data set [1] and in data set [2] were more than 2500 nM and 101 nM, respectively.

For `CC(C)COC(=O)N[C@H](CO)C(=O)N[C@@H](C)C(=O)N[C@H]1CCCN(C(=N)N)C1O.O=C(O)C(F)(F)F` (some centres not stated), the exposure (AUC) in data set [3] was 44500 ng·h/mL; in data set [7], 38900 ng·h/mL. In addition, the Cmax (as a rule, the peak of the concentration-time curve) in [8] was 4700 ng/mL; in [5], 4700 ng/mL; in data set [11] it was 22900 ng/mL. The results for the IC50 (in data set [1]; in data set [2]; at Plasminogen) were more than 2500 nM, 23.1 nM and 1460 nM, respectively. Besides, the half-life in [9] is 300 min; in data set [10], 300 min; in [12] it was 51 min. Also, the Tmax in data set [6] came to 2.33 h.

For the compound `C[C@H](NC(=O)[C@@](C)(CO)NC(=O)OCc1ccccc1)C(=O)N[C@H]1CCCN(C(=N)N)C1O` (some centres not stated), the IC50 (in [1]; in [2]; against Plasminogen) was more than 2500 nM throughout.

With `C[C@H](NC(=O)[C@@H](CO)NS(=O)(=O)c1ccccc1)C(=O)N[C@H]1CCCN(C(=N)N)C1O` (some centres not stated), the IC50 in data set [1] was more than 2500 nM; against Plasminogen it was 1170 nM.
